Experimental data taken from PMC5131813 (Molecular Pain, 2016).

Key:
CCI, SNL, CFA = details: cited from earlier work
[1] = system: AITC-induced licking/biting; details: cited from earlier work
rTRPA1 = rTRPA1 (Rattus norvegicus, UniProt Q6RI86); test: rTRPA1 agonism assay; format: cell-based
[2] = system: 40 targets including GPCRs, ion channels, and kinases; test: CEREP selectivity profiling; format: binding
[3] = system: SNL-induced tactile allodynia; test: SNL-induced tactile allodynia; format: in vivo; details: rat; 1 h and 2 h
In short: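 Two weeks after spinal nerve ligation, rats on a metal mesh floor were tested with nine von Frey filaments at near-equal log intervals. Filaments were applied to the mid-plantar glabrous area of the injured paw, and the 50% withdrawal threshold was found by the up-down method. After a baseline reading, rats received oral vehicle, test compound (100 or 300 mg/kg) or gabapentin 200 mg/kg and were retested at 1 and 2 h. Thresholds were log-transformed before statistics.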

TRPA1 [4] = target: T1, TRPA1 (Rattus norvegicus, UniProt Q6RI86); details: 1, 3, 10, and 30 mg/kg; cited from earlier work
hTRPV1 = hTRPV1 (Homo sapiens, UniProt Q8NER1); test: TRP channel selectivity, calcium assay; format: cell-based
hTRPV4 = hTRPV4 (Homo sapiens, UniProt Q9HBA0); test: TRP channel selectivity, luminescence calcium assay in CHO cells; format: cell-based
In short: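 A tetracycline-inducible CHO line expressing human TRPV4 plus aequorin was induced with 0.5 µg/ml tetracycline 24 h before the assay. Cells were loaded for 2 h in pH 7.2 F12 containing 30 mM HEPES, 1 mM CaCl2, 0.3% BSA and 15 µM coelenterazine. Test compound was added 2.5 min before 1 µM 4α-PDD. Luminescence was read on a CCD-camera luminometer, and IC50 was calculated.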

[5] = Plasma protein binding by ultracentrifugation; format: in vitro ADME; details: male, rat
In short: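 Test compound at 5 µg/mL was incubated in male rat plasma for 15 min at 37 °C, then ultracentrifuged at 16,128 × g for 3 h at 37 °C. Samples were precipitated with acetonitrile containing internal standard, dried under nitrogen, reconstituted in methanol/water 50:50 and quantified by LC-MS/MS against calibration standards. The unbound fraction was taken as measured/nominal concentration.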

[6] = system: CFA-induced hypersensitivity; test: CFA-induced decreased rearing in an open field assay; format: in vivo; details: rat; for rearing time: 23 h after CFA, 60 min, CFA vehicle 204 ± 25 s; for effect on CFA-induced reduction in rearing: naproxen sodium 3 mg/kg, AMG0902 up to 100 mg/kg
rat TRPA1 = rat TRPA1 (Rattus norvegicus, UniProt Q6RI86); test: Agonist-induced TRPA1 activation in stably expressing CHO cells; format: cell-based; details: for IC50: stably expressing CHO cells
mouse TRPA1 = mouse TRPA1 (Mus musculus, UniProt Q8BLA8); test: TRPA1 activation by AITC, antagonist assay; format: cell-based
rat TRPV1 = rat TRPV1 (Rattus norvegicus, UniProt O35433); test: TRP channel selectivity, luminescence calcium assay in CHO cells; format: cell-based
In short: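 A CHO line constitutively expressing rat TRPV1 plus aequorin was used without tetracycline induction. Cells were loaded for 2 h with 15 µM coelenterazine in pH 7.2 F12 containing 30 mM HEPES. Test compound was added 2.5 min before 0.5 µM capsaicin. Luminescence was recorded by a CCD-camera luminometer, and IC50 was derived by curve fitting.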

rTRPM8 = rTRPM8 (Rattus norvegicus, UniProt Q8R455); test: TRP channel selectivity, luminescence calcium assay in CHO cells; format: cell-based
In short: (§1)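 Tetracycline-inducible stable CHO lines co-expressing aequorin were induced with 0.5 µg/ml tetracycline 24 h before the assay. Cells were loaded for 2 h in pH 7.2 F12 with 30 mM HEPES and 15 µM coelenterazine. Test compound was added 2.5 min before agonist: 200 µM 2-APB for TRPV3, or 1 µM icilin or 12 °C cold buffer for TRPM8. Luminescence was read by CCD luminometer, and IC50 was fitted.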

[7] = Unbound plasma exposure in pharmacodynamic and pain models; format: in vivo, rat
In short: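 Rats in the pain models were dosed orally with test compound in 1% Tween80/2% HPMC/97% water/methanesulfonic acid pH 2.2. Plasma drug levels were measured by LC-MS/MS after protein precipitation, using a structurally similar internal standard and calibration standards serially diluted into blank plasma from a 1 mg/mL DMSO stock.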

[8] = system: open field activity in rats; test: Open field activity; format: in vivo; details: rat open field, 60 min; for effect on total distance traveled vs vehicle: AMG0902 30-300 mg/kg, gabapentin 200 mg/kg p.o.
In short: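 Male Sprague-Dawley rats (220–300 g) were kept on a reversed light cycle for ≥1 week and acclimated 1 h. Test compound (30, 100 or 300 mg/kg), vehicle or gabapentin 200 mg/kg p.o. (same vehicle) was given 1 h before the rat was placed in a 41×41×38 cm box with 32 photocells. Beam breaks, distance, time and stereotypic movements were logged per minute over 60 min.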

[9] = Pharmacokinetics in plasma and brain; format: in vivo; details: Sprague-Dawley, rat
TRPA1 [10] = target: T1, TRPA1; test: AITC-induced licking/flinching model; format: in vivo; details: po, read-out: Rat AITC PD model IC90
In short: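 Rats dosed p.o. at 0.3, 1, 3 or 10 mg/kg, or vehicle (1% Tween80/2% HPMC/97% water/methanesulfonic acid, pH 2.2), 60 min before intraplantar AITC (30 µl, in 0.5% Tween 80/PBS). A blinded observer counted flinches and guard/licks >3 s for 1 min post-injection. Plasma levels were measured by LC-MS/MS. IC90 came from sigmoidal fit of individual response versus plasma concentration.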

rTRPV3 = target: T2, rTRPV3 (Rattus norvegicus, UniProt Q4QYD9); test: TRP channel selectivity, luminescence calcium assay in CHO cells; format: cell-based
T2 sequence (Q4QYD9 1-791): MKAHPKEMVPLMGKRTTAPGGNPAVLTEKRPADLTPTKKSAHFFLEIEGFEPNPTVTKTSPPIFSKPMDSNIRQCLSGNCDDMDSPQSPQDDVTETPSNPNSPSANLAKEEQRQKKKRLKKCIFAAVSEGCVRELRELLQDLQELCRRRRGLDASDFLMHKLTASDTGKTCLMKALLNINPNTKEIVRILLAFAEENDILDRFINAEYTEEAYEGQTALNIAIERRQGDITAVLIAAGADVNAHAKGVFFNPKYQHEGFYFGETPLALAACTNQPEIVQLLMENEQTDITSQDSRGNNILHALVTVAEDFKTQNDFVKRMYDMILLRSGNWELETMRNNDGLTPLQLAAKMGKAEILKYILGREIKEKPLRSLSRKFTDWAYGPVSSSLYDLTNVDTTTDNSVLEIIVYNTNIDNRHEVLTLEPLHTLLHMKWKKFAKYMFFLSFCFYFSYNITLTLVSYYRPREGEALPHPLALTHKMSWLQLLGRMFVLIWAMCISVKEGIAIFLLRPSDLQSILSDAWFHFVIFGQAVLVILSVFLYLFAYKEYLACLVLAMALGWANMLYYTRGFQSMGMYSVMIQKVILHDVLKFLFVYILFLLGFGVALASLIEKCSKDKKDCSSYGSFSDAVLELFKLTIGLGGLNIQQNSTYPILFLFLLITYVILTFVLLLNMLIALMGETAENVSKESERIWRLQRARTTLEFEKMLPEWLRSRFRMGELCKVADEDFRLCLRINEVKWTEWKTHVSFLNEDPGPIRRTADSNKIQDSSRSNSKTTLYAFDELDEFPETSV
In short: as §1

human TRPA1 = human TRPA1 (Homo sapiens, UniProt O75762); test: TRPA1 activation by AITC, antagonist assay; format: cell-based; details: read-out: human TRPA1 activation by AITC IC90
C-fibers = details: cited from earlier work

Chain of rat TRPA1 (Q6RI86 whole entry): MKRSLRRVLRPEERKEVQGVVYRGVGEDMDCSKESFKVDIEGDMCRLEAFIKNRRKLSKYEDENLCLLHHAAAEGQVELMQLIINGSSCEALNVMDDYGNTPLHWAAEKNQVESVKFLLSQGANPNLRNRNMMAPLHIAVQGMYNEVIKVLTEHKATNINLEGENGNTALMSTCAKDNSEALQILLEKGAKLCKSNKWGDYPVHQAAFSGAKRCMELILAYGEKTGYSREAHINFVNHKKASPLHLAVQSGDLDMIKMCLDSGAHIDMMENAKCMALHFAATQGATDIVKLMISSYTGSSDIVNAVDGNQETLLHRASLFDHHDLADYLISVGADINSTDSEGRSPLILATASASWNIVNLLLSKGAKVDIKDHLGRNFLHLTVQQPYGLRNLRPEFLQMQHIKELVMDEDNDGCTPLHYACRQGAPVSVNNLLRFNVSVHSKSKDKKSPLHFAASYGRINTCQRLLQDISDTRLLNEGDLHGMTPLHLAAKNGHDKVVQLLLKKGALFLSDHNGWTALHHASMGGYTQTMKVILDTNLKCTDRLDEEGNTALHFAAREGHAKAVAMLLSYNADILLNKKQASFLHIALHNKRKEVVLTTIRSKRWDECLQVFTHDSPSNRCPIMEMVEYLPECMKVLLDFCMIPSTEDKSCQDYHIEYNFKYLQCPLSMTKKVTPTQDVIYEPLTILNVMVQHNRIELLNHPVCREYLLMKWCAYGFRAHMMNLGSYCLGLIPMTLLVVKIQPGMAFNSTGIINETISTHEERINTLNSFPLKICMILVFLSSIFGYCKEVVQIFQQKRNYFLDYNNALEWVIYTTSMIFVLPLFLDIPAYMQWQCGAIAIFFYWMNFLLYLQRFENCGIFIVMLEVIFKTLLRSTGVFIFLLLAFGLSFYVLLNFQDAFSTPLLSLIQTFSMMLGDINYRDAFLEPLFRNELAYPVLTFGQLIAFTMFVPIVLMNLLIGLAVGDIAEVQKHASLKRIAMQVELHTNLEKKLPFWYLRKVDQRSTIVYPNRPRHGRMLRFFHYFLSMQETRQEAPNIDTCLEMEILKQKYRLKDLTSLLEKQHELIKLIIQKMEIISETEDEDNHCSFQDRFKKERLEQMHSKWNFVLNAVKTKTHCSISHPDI
T1 sequence (Q6RI86 whole entry): as above
Chain of rTRPM8 (Q8R455 whole entry): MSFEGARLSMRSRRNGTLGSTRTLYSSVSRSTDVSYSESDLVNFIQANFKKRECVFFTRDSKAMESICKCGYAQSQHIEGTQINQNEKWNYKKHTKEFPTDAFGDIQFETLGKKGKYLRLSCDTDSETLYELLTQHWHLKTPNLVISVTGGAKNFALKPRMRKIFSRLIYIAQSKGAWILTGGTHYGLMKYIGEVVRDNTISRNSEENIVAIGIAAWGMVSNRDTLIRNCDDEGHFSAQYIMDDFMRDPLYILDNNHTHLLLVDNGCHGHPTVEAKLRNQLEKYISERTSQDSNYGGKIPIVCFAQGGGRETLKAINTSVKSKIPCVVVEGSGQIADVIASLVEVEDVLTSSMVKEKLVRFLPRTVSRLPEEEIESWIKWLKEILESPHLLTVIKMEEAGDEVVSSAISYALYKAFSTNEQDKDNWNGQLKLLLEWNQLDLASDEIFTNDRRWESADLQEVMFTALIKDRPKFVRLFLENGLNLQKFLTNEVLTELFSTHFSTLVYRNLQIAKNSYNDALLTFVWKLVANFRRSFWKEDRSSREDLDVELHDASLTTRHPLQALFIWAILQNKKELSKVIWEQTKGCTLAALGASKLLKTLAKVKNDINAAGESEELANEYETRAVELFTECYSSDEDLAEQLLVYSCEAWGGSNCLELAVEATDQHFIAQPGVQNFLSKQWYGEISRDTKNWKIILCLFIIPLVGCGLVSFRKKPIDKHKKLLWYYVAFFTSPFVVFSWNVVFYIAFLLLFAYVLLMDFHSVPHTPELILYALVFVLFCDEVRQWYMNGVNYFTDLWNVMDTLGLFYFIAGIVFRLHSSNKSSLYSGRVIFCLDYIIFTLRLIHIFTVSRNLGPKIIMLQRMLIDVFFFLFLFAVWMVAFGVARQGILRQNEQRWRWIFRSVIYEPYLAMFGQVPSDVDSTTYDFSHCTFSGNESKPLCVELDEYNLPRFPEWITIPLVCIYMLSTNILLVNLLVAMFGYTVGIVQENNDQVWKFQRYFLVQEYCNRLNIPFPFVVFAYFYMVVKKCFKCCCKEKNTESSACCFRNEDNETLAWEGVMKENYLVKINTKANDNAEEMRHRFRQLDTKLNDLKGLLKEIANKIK
Chain of rTRPA1 (Q6RI86 whole entry): as the sequence (Q6RI86 whole entry) above
Chain of hTRPV1 (Q8NER1 whole entry): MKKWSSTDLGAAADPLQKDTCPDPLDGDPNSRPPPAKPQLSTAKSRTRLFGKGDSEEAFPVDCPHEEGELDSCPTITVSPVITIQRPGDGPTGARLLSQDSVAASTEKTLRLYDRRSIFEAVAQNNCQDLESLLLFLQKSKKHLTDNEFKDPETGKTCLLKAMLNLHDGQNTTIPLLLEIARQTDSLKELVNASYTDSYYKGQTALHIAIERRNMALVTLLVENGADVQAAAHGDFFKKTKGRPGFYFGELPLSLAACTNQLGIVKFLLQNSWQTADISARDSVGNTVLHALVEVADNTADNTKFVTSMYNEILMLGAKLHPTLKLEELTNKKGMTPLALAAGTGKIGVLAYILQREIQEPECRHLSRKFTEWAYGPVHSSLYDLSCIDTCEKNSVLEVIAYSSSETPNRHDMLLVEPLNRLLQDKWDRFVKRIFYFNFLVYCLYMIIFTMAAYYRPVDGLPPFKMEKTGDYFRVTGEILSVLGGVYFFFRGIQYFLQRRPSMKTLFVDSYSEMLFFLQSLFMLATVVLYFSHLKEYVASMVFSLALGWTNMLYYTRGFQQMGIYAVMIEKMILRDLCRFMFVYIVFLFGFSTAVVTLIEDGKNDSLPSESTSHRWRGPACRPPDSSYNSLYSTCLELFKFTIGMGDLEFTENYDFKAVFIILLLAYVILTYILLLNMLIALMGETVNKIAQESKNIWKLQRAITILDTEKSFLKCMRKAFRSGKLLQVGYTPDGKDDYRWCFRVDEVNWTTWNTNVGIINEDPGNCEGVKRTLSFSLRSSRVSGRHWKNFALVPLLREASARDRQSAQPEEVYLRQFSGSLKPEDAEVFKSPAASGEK
Chain of human TRPA1 (O75762 whole entry): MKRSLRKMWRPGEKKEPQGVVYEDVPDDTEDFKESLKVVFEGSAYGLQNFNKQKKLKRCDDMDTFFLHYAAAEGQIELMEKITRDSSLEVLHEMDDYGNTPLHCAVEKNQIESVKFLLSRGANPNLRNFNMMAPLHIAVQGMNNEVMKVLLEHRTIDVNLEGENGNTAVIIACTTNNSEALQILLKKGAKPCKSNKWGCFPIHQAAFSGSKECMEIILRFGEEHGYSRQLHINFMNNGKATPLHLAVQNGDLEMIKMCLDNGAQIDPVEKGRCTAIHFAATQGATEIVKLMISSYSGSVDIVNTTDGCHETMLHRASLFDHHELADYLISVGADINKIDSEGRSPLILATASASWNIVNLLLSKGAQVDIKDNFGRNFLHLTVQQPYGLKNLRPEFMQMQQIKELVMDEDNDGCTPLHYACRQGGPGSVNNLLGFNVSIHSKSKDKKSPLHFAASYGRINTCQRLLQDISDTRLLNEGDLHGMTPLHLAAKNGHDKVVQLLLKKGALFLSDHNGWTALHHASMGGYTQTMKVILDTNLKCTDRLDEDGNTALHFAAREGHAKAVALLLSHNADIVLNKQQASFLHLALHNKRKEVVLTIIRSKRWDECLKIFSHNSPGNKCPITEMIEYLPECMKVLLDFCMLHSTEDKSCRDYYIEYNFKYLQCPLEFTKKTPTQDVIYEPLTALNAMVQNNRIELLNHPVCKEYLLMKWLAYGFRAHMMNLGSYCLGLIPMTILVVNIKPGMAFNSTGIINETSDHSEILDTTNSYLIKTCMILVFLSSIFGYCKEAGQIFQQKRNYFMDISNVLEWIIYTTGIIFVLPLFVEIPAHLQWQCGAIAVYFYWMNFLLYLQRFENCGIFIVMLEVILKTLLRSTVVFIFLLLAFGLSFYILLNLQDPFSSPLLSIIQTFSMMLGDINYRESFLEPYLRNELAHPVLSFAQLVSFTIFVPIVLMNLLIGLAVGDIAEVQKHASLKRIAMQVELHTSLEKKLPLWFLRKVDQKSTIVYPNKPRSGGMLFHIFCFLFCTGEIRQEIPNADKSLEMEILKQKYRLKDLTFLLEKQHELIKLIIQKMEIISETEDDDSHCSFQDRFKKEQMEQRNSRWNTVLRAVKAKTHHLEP
Chain of rat TRPV1 (O35433 whole entry): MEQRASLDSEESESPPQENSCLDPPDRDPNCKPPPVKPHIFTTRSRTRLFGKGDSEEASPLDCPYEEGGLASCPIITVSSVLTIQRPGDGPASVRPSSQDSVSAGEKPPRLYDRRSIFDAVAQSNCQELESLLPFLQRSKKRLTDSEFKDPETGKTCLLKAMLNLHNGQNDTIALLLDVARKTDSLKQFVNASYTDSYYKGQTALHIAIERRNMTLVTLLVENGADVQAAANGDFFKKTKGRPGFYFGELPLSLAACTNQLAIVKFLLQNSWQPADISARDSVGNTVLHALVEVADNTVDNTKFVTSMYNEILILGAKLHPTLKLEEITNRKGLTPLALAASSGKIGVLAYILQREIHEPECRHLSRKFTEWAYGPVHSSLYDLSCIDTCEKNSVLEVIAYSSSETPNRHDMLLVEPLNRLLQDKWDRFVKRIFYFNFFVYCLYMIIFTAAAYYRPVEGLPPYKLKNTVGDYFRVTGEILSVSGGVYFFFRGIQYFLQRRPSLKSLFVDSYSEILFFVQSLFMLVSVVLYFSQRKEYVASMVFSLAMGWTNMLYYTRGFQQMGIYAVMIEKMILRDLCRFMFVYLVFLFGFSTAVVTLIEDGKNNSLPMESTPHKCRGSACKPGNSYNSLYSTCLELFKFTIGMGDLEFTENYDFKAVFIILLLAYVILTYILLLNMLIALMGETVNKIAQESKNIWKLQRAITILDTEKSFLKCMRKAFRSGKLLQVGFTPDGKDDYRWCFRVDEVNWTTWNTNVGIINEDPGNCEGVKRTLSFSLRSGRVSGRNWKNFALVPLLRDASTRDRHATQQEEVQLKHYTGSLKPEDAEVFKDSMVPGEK

Which results are given for `CCC(=N\O)/C(C)=C/c1ccc(F)cc1` [A-967079]?
Efficacy (CCI, SNL, CFA; CCI, SNL, CFA, MH, 62 mg/kg, p.o., ref Chen et al.[42]): ineffective; effect on von Frey-evoked tactile allodynia (CCI, SNL, CFA; CFA or SNL models): no effect; effect on AITC-induced licking/biting in vivo [1]: efficiently blocks

For `Cn1cnc2ncn(Cc3nc(CCc4ccc(Cl)cc4)no3)c(=O)c21` [AMG0902, 1-((3-(4-Chlorophenethyl)-1,2,4-oxadiazol-5-yl)methyl)-7-methyl-1H-purin-6(7H)-one], which IC50 (rTRPA1) is on record?
Its IC50 is greater than 25000 nM.

What about the “inhibition of specific ligand binding to each target” value ([2]; 40 targets profiled at CEREP) of the same compound?
Its value is less than 33%.

And the IC50 ([2]; read-out: in vitro potency at 40 targets profiled at CEREP)?
The IC50 was greater than 10000 nM.

What about the “effect on SNL-induced mechanical allodynia” value [3] of the same compound?
Its value is “no significant effect”.

And the “effect on AITC-induced licking/flinching” value (TRPA1 [4])?
Its value is “dose-dependent prevention”.

And the IC50 (hTRPV1)?
Its IC50 is greater than 10000 nM.

And the IC50 (hTRPV4)?
Its IC50 is greater than 10000 nM.

What about the fraction unbound at 15 min, 5 µg/mL [5] of the same compound?
The fraction unbound at 15 min, 5 µg/mL was 0.29.

And the rearing time ([6]; AMG0902 100 mg/kg p.o.)?
Its rearing time is 264 ± 52 s.

And the “effect on CFA-induced reduction in rearing” value [6]?
The value was “no significant reduction”.

And the IC90 (rat TRPA1; CHO, read-out: IC90 against rat TRPA1)?
The IC90 was 300 nM.

What about the IC50 (rat TRPA1; rTRPA1 (4-ONE) IC50, 35 µM 4-ONE) of the same compound?
The IC50 was 585 ± 110 nM.

What about the IC50 (rat TRPA1; rTRPA1 (AITC) IC50, 80 µM AITC) of the same compound?
Its IC50 is 68 ± 38 nM.

What about the IC50 (rat TRPA1; rTRPA1 (Methylglyoxal) IC50, 2.74 mM methylglyoxal) of the same compound?
Its IC50 is 151 ± 5 nM.

What about the IC50 (rat TRPA1; rTRPA1 (Osmol) IC50, 100 mOsmol hypo-osmolarity) of the same compound?
The IC50 was 9.7 ± 2 nM.

And the IC50 (mouse TRPA1)?
Its IC50 is 113 ± 77 nM.

And the IC50 (rat TRPV1)?
Its IC50 is greater than 10000 nM.

And the IC50 (rTRPM8)?
Its IC50 is greater than 10000 nM.

And the “mean unbound plasma concentration” value ([7]; CFA Randall Selitto model, 300 mg/kg p.o.)?
The value was 35 ± 11 µM.

What about the “mean unbound plasma concentration” value ([7]; CFA rearing model, 100 mg/kg p.o.) of the same compound?
Its value is 6.1 ± 2.4 µM.

And the “mean unbound plasma concentration” value ([7]; SNL model, 300 mg/kg p.o.)?
The value was 8.4 µM.

What about the “mean Cu concentration (unbound plasma)” value ([7]; open field assay, 300 mg/kg p.o.) of the same compound?
The value was 12.6 ± 5.4 µM.

And the rearing time ([8]; 300 mg/kg p.o., 1 h before)?
Its rearing time is 308 ± 67 s.

And the total distance traveled ([8]; 300 mg/kg p.o., 1 h before)?
Its total distance traveled is 7437 ± 900 cm.

And the “effect on total distance traveled vs vehicle” value [8]?
Its value is “no significant effect”.

What about the Kp ([9]; brain) of the same compound?
The Kp was 0.2.

And the clearance ([9]; male, plasma, iv, 2 mg/kg)?
The clearance was 41.7 mL/min/kg.

What about the IC90 (TRPA1 [10]) of the same compound?
The IC90 was 1700 nM.

What about the IC50 (rTRPV3) of the same compound?
Its IC50 is greater than 10000 nM.

And the IC90 (human TRPA1)?
The IC90 was 186 ± 18 nM.

With `CC(C)c1ccc(NC(=O)Cn2cnc3c2c(=O)n(C)c(=O)n3C)cc1` [HC-030031] as the compound, how does the “effect on mechanically evoked action potential firing in C-fibers” value (C-fibers) read?
The value was “reduced mechanically evoked action potential firing”.

For `NCC1(CC(=O)O)CCCCC1` [gabapentin, reference compound], which “effect on SNL-induced mechanical allodynia” value [3] is on record?
Its value is “significantly reversed”.

And the “effect on total distance traveled vs vehicle” value [8]?
Its value is “not significantly reduced”.

What does the source list for `COc1ccc2cc([C@H](C)C(=O)O)ccc2c1` [naproxen, reference compound]?
rearing time ([6]; naproxen 3 mg/kg p.o.): 418 ± 49 cm; effect on CFA-induced reduction in rearing [6]: significant inhibition
